One data set relates to Plasmodium falciparum. The experiment in a line: Antimalarial activity against CQ-resistant Plasmodium falciparum W2 assessed as parasite growth inhibition after 48 hrs by YOYO-1 dye based flow cytometry. Type of data set: functional, organism-based. As to conditions: W2, 48 h. An outline of the steps: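 W2 strain cultured in RPMI-1640 with 10% human serum, sorbitol-synchronized (5%). Ring-stage microcultures exposed to a range of compound concentrations (DMSO ≤0.1% final; 0.1% DMSO controls) for 48 h. Fixed 48 h in 1% formaldehyde/PBS pH 7.4 at room temperature, stained with 1 nM YOYO-1 in 0.1% Triton X-100/PBS, and parasitemia read by flow cytometry. IC50 from nonlinear fit of duplicate experiments.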
For orientation: A flow cytometer gives signals particle by particle.

The next data set has as its system HeLa. The experiment in a line: Cytotoxicity against human HeLa cells after 24 hrs by trypan blue dye exclusion assay. Type of data set: cell-based. A digest of the protocol:
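HeLa cells grown in DMEM with penicillin/streptomycin. Compound from DMSO stock was added once cultures reached 70% confluency, then incubated 24 h at 37 °C under CO₂. Cells were PBS-washed, detached with 0.25% trypsin for 5 min, and resuspended in PBS. Trypan blue was added for about 10 min at room temperature. Viable and dead cells were counted by hemacytometer, and IC₅₀ derived.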

The nature of data set [1]: Selectivity index, ratio of IC50 for human HeLa cells to IC50 for CQ-resistant Plasmodium falciparum W2. It is filed as toxicity, cell-based. As to conditions: read-out: Ratio IC50. A digest of the protocol: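 Ratio of HeLa IC50 to W2 IC50. HeLa cells grown in DMEM with penicillin/streptomycin to 70% confluency, dosed from DMSO stocks, and incubated 24 h at 37 °C in CO2. Cells were then washed, trypsinized, stained with trypan blue for about 10 min at room temperature, and viable/dead cells counted by hemacytometer. IC50 fitted from counts.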

By IC50 is commonly meant the point on the concentration scale where inhibition reaches its midpoint.

In the case of `COc1ccc(C(=O)/C=C/c2ccc(OCC(=O)O)cc2)cc1`, the IC50 in the data set on Plasmodium falciparum is more than 10000 nM.

As for `O=C(O)COc1ccc(/C=C/C(=O)c2ccccc2)cc1`, in the data set with Plasmodium falciparum, the IC50 is more than 10000 nM. Take `O=Cc1ccc(OCC(=O)NCCNc2ccnc3cc(Cl)ccc23)cc1`: the IC50 with Plasmodium falciparum came to 419 nM. For `O=Cc1ccc(OCC(=O)NCCCNc2ccnc3cc(Cl)ccc23)cc1`, the IC50 with Plasmodium falciparum came to 73.4 nM. Same read-out and setting: the figure for `O=Cc1ccc(OCC(=O)NCCCCNc2ccnc3cc(Cl)ccc23)cc1` is 444 nM.

On to `O=Cc1ccc(OCC(=O)NCCCCCCNc2ccnc3cc(Cl)ccc23)cc1`, for which the IC50 with Plasmodium falciparum is 875 nM. Still for that read-out and setting: the figure for `O=C(COc1ccc(/C=C/C(=O)c2ccccc2)cc1)NCCNc1ccnc2cc(Cl)ccc12` is 905 nM. Turning to `O=C(COc1ccc(/C=C/C(=O)c2ccccc2)cc1)NCCCNc1ccnc2cc(Cl)ccc12`, the IC50 in the data set with Plasmodium falciparum amounted to 109 nM. Still for that read-out and setting: next, `O=C(COc1ccc(/C=C/C(=O)c2ccccc2)cc1)NCCCCNc1ccnc2cc(Cl)ccc12`: 139 nM; `COc1ccc(C(=O)/C=C/c2ccc(OCC(=O)NCCNc3ccnc4cc(Cl)ccc34)cc2)cc1`: 379 nM. The same measure, in the same setting: next, `COc1ccc(C(=O)/C=C/c2ccc(OCC(=O)NCCCNc3ccnc4cc(Cl)ccc34)cc2)cc1`: 221 nM; `COc1ccc(C(=O)/C=C/c2ccc(OCC(=O)NCCCCNc3ccnc4cc(Cl)ccc34)cc2)cc1`: 63 nM. With `COc1ccc(C(=O)/C=C/c2ccc(OCC(=O)NCCCCCCNc3ccnc4cc(Cl)ccc34)cc2)cc1`, the figures for the 50% inhibitory concentration (IC50) with Plasmodium falciparum and in the data set on HeLa were 35.4 nM and 40000 nM, respectively. Further, in data set [1], the selectivity ratio worked out at 1130. As to `O=C(O)COc1ccc(C(=O)/C=C/c2ccccc2)cc1`, the IC50 with Plasmodium falciparum was more than 10000 nM. With `COc1ccc(/C=C/C(=O)c2ccc(OCC(=O)O)cc2)cc1`, the IC50 in the data set on Plasmodium falciparum was more than 10000 nM. As for `CC(=O)c1ccc(OCC(=O)NCCNc2ccnc3cc(Cl)ccc23)cc1`, the IC50 in the data set with Plasmodium falciparum came to 558 nM. On the same count and under the same terms, the figure for `CC(=O)c1ccc(OCC(=O)NCCCNc2ccnc3cc(Cl)ccc23)cc1` is 173 nM; for `CC(=O)c1ccc(OCC(=O)NCCCCNc2ccnc3cc(Cl)ccc23)cc1` it is 148 nM. Take `CC(=O)c1ccc(OCC(=O)NCCCCCCNc2ccnc3cc(Cl)ccc23)cc1`: the half-inhibitory concentration (IC50) in the data set on Plasmodium falciparum was 71.1 nM. The same measure, in the same setting: next, `O=C(COc1ccc(C(=O)/C=C/c2ccccc2)cc1)NCCNc1ccnc2cc(Cl)ccc12`: 840 nM; `O=C(COc1ccc(C(=O)/C=C/c2ccccc2)cc1)NCCCNc1ccnc2cc(Cl)ccc12`: 46.3 nM. For `O=C(COc1ccc(C(=O)/C=C/c2ccccc2)cc1)NCCCCNc1ccnc2cc(Cl)ccc12`, the IC50 in the data set on Plasmodium falciparum was found to be 398 nM. Same read-out and setting: the figure for `O=C(COc1ccc(C(=O)/C=C/c2ccccc2)cc1)NCCCCCCNc1ccnc2cc(Cl)ccc12` is 4070 nM; for `COc1ccc(/C=C/C(=O)c2ccc(OCC(=O)NCCNc3ccnc4cc(Cl)ccc34)cc2)cc1` it is 2740 nM. Same read-out and setting: next, `COc1ccc(/C=C/C(=O)c2ccc(OCC(=O)NCCCNc3ccnc4cc(Cl)ccc34)cc2)cc1`: 50.5 nM; `COc1ccc(/C=C/C(=O)c2ccc(OCC(=O)NCCCCNc3ccnc4cc(Cl)ccc34)cc2)cc1`: 170 nM. For `COc1ccc(/C=C/C(=O)c2ccc(OCC(=O)NCCCCCCNc3ccnc4cc(Cl)ccc34)cc2)cc1`, the 50% inhibitory concentration (IC50) worked out at 17.8 nM with Plasmodium falciparum and 25000 nM in the data set with HeLa. The selectivity ratio in data set [1] was 1400.

As to `C[C@@H]1CC[C@H]2[C@@H](C)C(=O)O[C@@H]3O[C@@]4(C)CC[C@@H]1[C@]32OO4` [ARTEMISININ], in the data set with Plasmodium falciparum, the IC50 worked out at 6.5 nM.
